Reference: paper PMC12335033 (BMC Oral Health, 2025)
Where a SMILES comes first, the peptide text is derived from it.

Experiments:
rat type I collagen [1] = target: rat type I collagen (Rattus norvegicus, UniProt P02454+P02466); experiment: SPR affinity of peptides for type I collagen; type: binding; conditions: for Rmax: SPR, 1:1 binding; for kon: read-out: 1:1 binding ka; for koff: read-out: Kd (dissociation rate constant)
In short: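 Rat type I collagen preconcentrated in sodium acetate (pH 5.0) and amine-coupled to a CM5 chip. Peptide in sodium acetate buffer at five concentrations, 30 µL/min; 100 s contact, 80 s dissociation. Regeneration with glycine 2.0 for 30 s. Three cycles, multicycle kinetics; K_D calculated.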

type I collagen = conditions: isothermal titration calorimetry and enzyme-linked immunosorbent assays; ref [14] (Lei et al.); cited from earlier work
[2] = TEM/SAED/EDS of calcium phosphate; type: physicochemical; conditions: TEM; 0.1 mM peptide, pH 7.0; control: irregularly shaped aggregates
type I collagen fiber = experiment: Collagen fiber mineralization, TEM/SAED/EDS; conditions: 0.1 mM peptide, 7 d; for electron density distribution of collagen fiber (TEM): 3.90 mM CaCl2, 3.83 mM Na2HPO4, pH 7.0, 37 °C; for SAED arc-shaped patterns (hkl) of hydroxyapatite: 37 °C, control one ring (300); for calcium and phosphate distribution (EDS) / fiber mineralization: pH 7.0, 37 °C; for fiber mineralization: TEM
In short: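 Type I collagen fibers self-assembled in 50 mM glycine/200 mM KCl (pH 9.2), room temperature, 20 min, on nickel grids at 37 °C for 12 h, then fixed in 0.05% glutaraldehyde for 1 h. Grids immersed at 37 °C for 7 d in 3.90 mM CaCl₂/3.83 mM Na₂HPO₄ (pH 7.0) with 0.1 mM peptide, changed every 24 h. Peptide-free control. Rinsed, ethanol-dehydrated; TEM, SAED, EDS.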

[3] = Dentin slice remineralization, SEM and tubule plugging rate; design: species or system human; conditions: 0.1 mM peptide 12 h; for plugging rate of dentinal tubules vs control: SEM 3,000×, p < 0.0001; for dentinal tubule diameters (SEM surface) / mineral depth in dentin tubules (SEM cross section) / mineral growth on dentin (SEM surface): then artificial saliva pH 7.0, 2 w
In short: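 Human third-molar crown dentin cut to 5 × 5 × 2 mm slices and polished. Etched with 35% phosphoric gel for 30 s, 5.25% NaOCl for 1 min, sonicated 10 min. Soaked in 0.1 mM peptide for 12 h, rinsed, then 2 w in artificial saliva (pH 7.0) refreshed daily. Peptide-free control. SEM of surface and cross-section; plugging rate from open-tubule counts at 3,000×; n = 9; one-way ANOVA with Tukey.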

collagen membrane [4] = experiment: Calcium ion adsorption by collagen membrane, ICP-MS; conditions: 0.1 mM peptide, pH 7.0, 37 °C, 7 d, n = 9, p < 0.0001
collagen membrane [5] = experiment: TGA of mineralized collagen membrane; conditions: 0.1 mM peptide, 37 °C, 7 d; n = 9; p < 0.0001
[6] = Mechanical properties of remineralized dentin; design: species or system human; conditions: compared with MDP-a group; 2 w mineralization
In short: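 Nanoindentation of the new mineral layer on dentin slices after 2 w of remineralization, tested alongside sound and etched slices. Conditions: 10 mN force, 10 s loading, 2 s hold, Poisson's ratio 0.28. Five points per sample, nine samples per group. Elastic modulus and microhardness derived from load–displacement curves; one-way ANOVA with Tukey.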

rat type I collagen [7] = target: rat type I collagen (rat, UniProt P02454 152-1207; P02466 86-1125); experiment: SPR
rat type I collagen (rat, UniProt P02454 152-1207; P02466 86-1125), sequence (P02454 152-1207, chain 1 of 2): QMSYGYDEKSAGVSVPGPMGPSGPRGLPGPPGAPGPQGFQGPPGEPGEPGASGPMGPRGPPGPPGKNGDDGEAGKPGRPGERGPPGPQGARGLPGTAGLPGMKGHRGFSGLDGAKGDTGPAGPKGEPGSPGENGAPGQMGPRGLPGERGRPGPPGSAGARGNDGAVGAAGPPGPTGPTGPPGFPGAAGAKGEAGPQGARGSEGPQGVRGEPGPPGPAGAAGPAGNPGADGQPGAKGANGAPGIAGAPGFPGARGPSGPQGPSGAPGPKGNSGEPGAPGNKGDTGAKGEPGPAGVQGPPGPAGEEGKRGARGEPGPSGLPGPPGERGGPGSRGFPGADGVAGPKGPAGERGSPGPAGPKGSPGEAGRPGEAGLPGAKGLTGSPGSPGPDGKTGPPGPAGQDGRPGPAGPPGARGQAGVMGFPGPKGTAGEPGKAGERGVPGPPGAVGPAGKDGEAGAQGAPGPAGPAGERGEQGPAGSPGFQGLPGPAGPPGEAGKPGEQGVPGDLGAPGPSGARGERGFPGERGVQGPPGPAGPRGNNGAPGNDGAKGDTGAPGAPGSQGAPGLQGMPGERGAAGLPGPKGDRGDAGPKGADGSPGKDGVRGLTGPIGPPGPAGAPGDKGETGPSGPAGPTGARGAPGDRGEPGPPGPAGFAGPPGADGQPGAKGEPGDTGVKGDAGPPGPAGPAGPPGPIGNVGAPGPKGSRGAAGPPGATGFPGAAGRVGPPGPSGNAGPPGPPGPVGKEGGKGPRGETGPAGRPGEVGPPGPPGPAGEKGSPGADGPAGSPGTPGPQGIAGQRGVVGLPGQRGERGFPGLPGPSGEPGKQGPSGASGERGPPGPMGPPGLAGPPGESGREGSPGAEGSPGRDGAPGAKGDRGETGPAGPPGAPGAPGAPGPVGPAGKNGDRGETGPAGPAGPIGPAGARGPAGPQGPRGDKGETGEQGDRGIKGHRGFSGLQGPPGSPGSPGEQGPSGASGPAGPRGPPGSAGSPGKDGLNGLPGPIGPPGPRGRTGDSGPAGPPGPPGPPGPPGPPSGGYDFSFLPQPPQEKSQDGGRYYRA
rat type I collagen (rat, UniProt P02454 152-1207; P02466 86-1125), sequence (P02466 86-1125, chain 2 of 2): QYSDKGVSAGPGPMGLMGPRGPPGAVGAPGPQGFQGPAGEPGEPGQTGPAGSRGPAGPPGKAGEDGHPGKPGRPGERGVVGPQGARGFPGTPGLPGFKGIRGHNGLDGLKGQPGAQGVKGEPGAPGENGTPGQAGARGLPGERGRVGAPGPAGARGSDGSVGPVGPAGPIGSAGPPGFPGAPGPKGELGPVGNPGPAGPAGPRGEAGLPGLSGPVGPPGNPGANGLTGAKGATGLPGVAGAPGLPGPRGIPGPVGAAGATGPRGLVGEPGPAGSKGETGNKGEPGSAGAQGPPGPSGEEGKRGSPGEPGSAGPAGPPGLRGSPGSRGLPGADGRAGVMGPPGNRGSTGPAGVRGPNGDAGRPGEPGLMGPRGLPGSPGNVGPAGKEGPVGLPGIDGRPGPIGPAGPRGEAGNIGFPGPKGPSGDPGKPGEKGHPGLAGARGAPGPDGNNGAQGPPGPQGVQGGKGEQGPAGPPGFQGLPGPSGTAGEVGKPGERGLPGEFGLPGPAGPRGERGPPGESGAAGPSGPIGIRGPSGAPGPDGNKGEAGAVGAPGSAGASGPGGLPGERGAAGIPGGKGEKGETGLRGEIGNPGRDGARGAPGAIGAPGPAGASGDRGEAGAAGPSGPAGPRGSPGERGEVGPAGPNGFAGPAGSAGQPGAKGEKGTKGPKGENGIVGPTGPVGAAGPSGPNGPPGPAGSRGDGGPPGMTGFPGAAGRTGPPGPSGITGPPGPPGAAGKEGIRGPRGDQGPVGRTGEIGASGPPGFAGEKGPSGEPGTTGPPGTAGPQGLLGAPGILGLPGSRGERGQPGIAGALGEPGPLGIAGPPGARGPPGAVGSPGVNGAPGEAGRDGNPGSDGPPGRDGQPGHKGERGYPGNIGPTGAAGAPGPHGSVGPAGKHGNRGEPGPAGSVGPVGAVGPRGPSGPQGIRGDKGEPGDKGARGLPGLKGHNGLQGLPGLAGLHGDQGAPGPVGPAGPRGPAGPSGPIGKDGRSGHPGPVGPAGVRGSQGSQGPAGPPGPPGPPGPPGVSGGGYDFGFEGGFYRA

## CC(C)C[C@H](NC(=O)[C@H](CC(N)=O)NC(=O)[C@H](CS)NC(=O)[C@H](CO)NC(=O)[C@H](CCC(=O)O)NC(=O)[C@H](CCCCN)NC(=O)[C@@H]1CCCN1C(=O)[C@@H](N)CS)C(=O)N[C@@H](Cc1ccccc1)C(=O)N[C@H](C(=O)N[C@@H](CC(C)C)C(=O)N[C@@H](CCCCN)C(=O)N[C@@H](CC(=O)O)C(=O)O)C(C)C [CBP1495, reference compound] (H-CPKESCNLFVLKD-OH; N-terminus and C-terminus assumed)
Rat type I collagen [1]
  Rmax: 190942.7 RU
  kon: 10600 M⁻¹ s⁻¹
  koff: 0.624 s⁻¹
Type I collagen
  binding to type I collagen: can bind to type I collagen with strong affinity

## CC(C)C[C@H](NC(=O)[C@H](Cc1c[nH]c2ccccc12)NC(=O)[C@H](CS)NC(=O)[C@H](CO)NC(=O)[C@H](Cc1c[nH]c2ccccc12)NC(=O)[C@H](Cc1c[nH]c2ccccc12)NC(=O)[C@H](CC(=O)O)NC(=O)[C@@H](N)CS)C(=O)N[C@@H](CC(=O)O)C(=O)N[C@H](C(=O)N[C@@H](CC(C)C)C(=O)N[C@@H](CCCCN)C(=O)N[C@@H](CC(=O)O)C(=O)O)C(C)C [MDP-a] (H-CDWWSCWLDVLKD-OH; N-terminus and C-terminus assumed)
Rat type I collagen [1]
  Rmax: 53152.0 RU
  kon: 32900 M⁻¹ s⁻¹
  koff: 0.594 s⁻¹
[2]
  morphology of particles: uneven, dense, spherical aggregated particles
Type I collagen fiber
  electron density distribution of collagen fiber (TEM): increase in electron density, the distribution along the collagen fiber was notably uneven, with a substantial amount of electrons present outside the fiber
  SAED arc-shaped patterns (hkl) of hydroxyapatite: 002,300
  calcium and phosphate distribution (EDS): more scattered along the fiber axis
  fiber mineralization: evident fiber mineralization
[3]; artificial saliva 2 w, n = 9
  plugging rate of dentinal tubules vs control: increased significantly
[3]
  dentinal tubule diameters (SEM surface): significantly reduced
  mineral depth in dentin tubules (SEM cross section): 7 μm
  mineral growth on dentin (SEM surface): dense mineral growth was observed on the surface and inside the dentinal tubules

## CC(C)C[C@H](NC(=O)[C@H](CC(N)=O)NC(=O)[C@H](CS)NC(=O)[C@H](CO)NC(=O)[C@H](CCC(=O)O)NC(=O)[C@H](CCCCN)NC(=O)[C@@H]1CCCN1C(=O)[C@@H](N)CS)C(=O)N[C@@H](Cc1ccccc1)C(=O)N[C@H](C(=O)N[C@@H](CC(C)C)C(=O)N[C@@H](CCCCN)C(=O)N[C@@H](CC(=O)O)C(=O)N[C@@H](CC(=O)O)C(=O)N[C@@H](CO)C(=O)N[C@@H](CO)C(=O)N[C@@H](CC(=O)O)C(=O)N[C@@H](CO)C(=O)N[C@@H](CO)C(=O)N[C@@H](CC(=O)O)C(=O)N[C@@H](CO)C(=O)N[C@@H](CO)C(=O)O)C(C)C [MDP-3DSS] (H-CPKESCNLFVLKDDSSDSSDSS-OH; N-terminus and C-terminus assumed)
Rat type I collagen [1]
  Rmax: 65526.7 RU
  kon: 30800 M⁻¹ s⁻¹
  koff: 0.58 s⁻¹
[2]
  morphology of particles: aggregated particles arranged in loose chains
Collagen membrane [4]
  calcium ion adsorption by collagen membrane, MDP-3DSS vs MDP-a: promoted the adsorption of calcium ions by collagen more effectively than MDP-a
Type I collagen fiber
  electron density distribution of collagen fiber (TEM): uniform and dense electron distribution, with significantly increased electron density, indicating a highly mineralized structure
  SAED arc-shaped patterns (hkl) of hydroxyapatite: 002,112,401,122
  calcium and phosphate distribution (EDS): highly concentrated along the fiber axis, with a minimal presence of these ions outside the fiber
  fiber mineralization: evident fiber mineralization
Collagen membrane [5]
  residual mineral content (TGA): highest residual mineral content
[3]; artificial saliva 2 w, n = 9
  plugging rate of dentinal tubules vs control: increased significantly
[3]; artificial saliva 2 w, n = 9, p = 0.0019
  plugging rate of dentinal tubules, MDP-3DSS vs MDP-a: greater plugging rate of dentinal tubules
[3]
  dentinal tubule diameters (SEM surface): significantly reduced
  mineral depth in dentin tubules (SEM cross section): 7 μm
  mineral growth on dentin (SEM surface): dense mineral growth was observed on the surface and inside the dentinal tubules
[6]
  elastic modulus and microhardness relative to sound dentin: closer to those of sound dentin group

## CPKESCNLFVLKDDSSDSSDSS [MDP-3DSS]
Rat type I collagen [7]
  Kd: 18.9 µM

## CPKESCNLFVLKD [CBP1495]
Rat type I collagen [7]
  Kd: 59 µM

## CDWWSCWLDVLKD [MDP-a]
Rat type I collagen [7]
  Kd: 18 µM
